Assay outcomes (PubChem)
This is a sample that favours compounds with a hit; in the whole collection about 2.9% have one here.
TCR CD3 inh: blocks the human TCR-CD3 interaction; TAMRA-labeled TCR probe fluorescence, biochemical; inhibition, % at 9.4 µM; 0.37% of 360,000 active; AID 651800;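 note: recombinant mutant TCR 2C K166C tagged with TAMRA read by polarization; 0% = receptor in buffer alone and 100% = receptor with positive control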
ABHD4 inh: inhibits mouse alpha/beta hydrolase domain 4; inhibition, % at 8.92 µM; Q8VD66; AID 720543; 0.54% of 370,000 active; purified mABHD4, FP-Rh probe fluorescence polarization;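 active = inhibition exceeding the mean over every tested compound plus 3 SD, cut at about 30% in these data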;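 note: 0% = plate median of compound wells and 100% = S159A mutant with DMSO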
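Test system: mABHD4 protein | Buffer or medium: HEPES pH 7.0 buffer, 150 mM NaCl, 0.01% Pluronic F-127 | Probe or stimulus: FP-Rh fluorescent activity-based probe, added after compound pre-incubation | Timing: Pre-incubation 45 min, probe exposure 60 min, at 25 °C | Technique: Fluorescence polarization, excitation 525 nm, emission 598 nm, BODIPY TMR filters | Repeats: Single well per compound (singlicate)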
ATG4B inh: blocks human ATG4B protease cleavage of LC3 substrate | AID 504462 | ATG4B cleavage of LC3-PLA2, NBD-HPC fluorescence, 1 h | Q9Y4P1 | 0.51% of 340,000 active | inhibition, % at 8.33 µM; in the data active = inhibition above about 40%
PRMT1 FP inh: blocks human protein arginine methyltransferase 1 | inhibition, % at 2.79 µM | 1.3% of 370,000 active | recombinant PRMT1, activity-based probe fluorescence polarization | Q99873 | AID 652257;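 active = inhibition above about 21% made by adding two undisclosed values, limit read from the data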
HTRA1 inh: blocks human HTRA1 serine peptidase | Q92743 | recombinant HTRA1, FP-rhodamine activity-based probe, fluorescence polarization | inhibition, % at 5.96 µM | 0.5% of 340,000 active | AID 504803; in the data active = inhibition above about 36%;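 note: 0% = enzyme with DMSO and 100% = wells lacking enzyme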
SIAE inh: human SIAE inhibition, primary screen; Q9HAT2; SIAE FP-Rh probe binding, fluorescence polarization; inhibition, % at 9.66 µM; 0.69% of 370,000 active;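 active = inhibition above a cutoff: mean of compounds within the control limits plus 3 SD of those, cut at about 17% in these data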;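 note: 0% = plate median of compound wells and 100% = probe without SIAE protein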
Target sequence (Q9HAT2 whole entry, looked up): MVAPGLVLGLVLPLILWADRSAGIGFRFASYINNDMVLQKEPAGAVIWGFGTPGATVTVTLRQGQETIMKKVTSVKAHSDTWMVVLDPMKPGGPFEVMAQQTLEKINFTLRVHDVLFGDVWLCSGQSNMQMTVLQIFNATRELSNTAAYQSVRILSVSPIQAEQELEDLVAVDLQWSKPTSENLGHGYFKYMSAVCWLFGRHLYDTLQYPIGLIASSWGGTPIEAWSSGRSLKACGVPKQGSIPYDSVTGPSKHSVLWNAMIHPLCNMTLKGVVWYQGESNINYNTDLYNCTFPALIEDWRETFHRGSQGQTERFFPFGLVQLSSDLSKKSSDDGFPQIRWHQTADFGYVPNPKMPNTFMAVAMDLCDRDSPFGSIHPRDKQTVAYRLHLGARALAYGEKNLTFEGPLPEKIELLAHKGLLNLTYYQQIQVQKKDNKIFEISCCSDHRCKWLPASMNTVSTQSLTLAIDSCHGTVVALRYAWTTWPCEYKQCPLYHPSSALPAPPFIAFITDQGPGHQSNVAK
BSA TAMRA ctr: counter-screen for TCR-CD3 interaction inhibitors: BSA probe. shares compounds with TCR CD3 inh. TAMRA-labeled BSA probe fluorescence counterscreen. inhibition, % at 9.4 µM. 10% of 1,200 active; in the data active = inhibition above about 23%;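 note: 0% = buffer low control and 100% = reference high control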
TCR-CD3 conf: TCR-CD3 interaction inhibition, confirmation | AID 652036 | inhibition, % at 9.4 µM | 48% of 1,200 active | TAMRA-labeled TCR probe fluorescence binding assay | shares compounds with TCR CD3 inh
The depositor's hits bear a star; / = no result shown. Cut-off read from the data, not from the text of the source, unless noted: active = inhibition above about 19%; inactive = the rest.

SMILES | TCR CD3 inh | ABHD4 inh | ATG4B inh | PRMT1 FP inh | HTRA1 inh | SIAE inh | BSA TAMRA ctr | TCR-CD3 conf
NC(=O)[C@H]1CC2(CC(c3cccc(NC(=O)CC(c4ccccc4)c4ccccc4)c3)=NO2)CN1C(=O)CC(c1ccccc1)c1ccccc1 (some centres undefined) | 22* | -81 | -6 | 1 | -110 | -70 | 8 | 17
CNC(=S)NNC(=O)c1cccn(Cc2ccc(Cl)cc2Cl)c1=O | 27* | 6 | / | -3 | / | 2 | -4 | 26*
COC(=O)[C@]12C[C@H](CC(=O)N3CCSCC3)C(=O)N(Cc3cccc4ccccc34)C1=C[C@H](C(C)(C)C)O[C@@H]2C | / | -8 | / | 4 | / | -3 | / | /
COc1cccc(CNC(=O)C2CCCN(c3ncccn3)C2)c1OC (centres undefined) | / | 2 | / | 1 | / | -4 | / | /
O=C(OC12CCCN(C1)/C(=C/c1ccc(Cl)cc1)C2)c1ccco1 (centres undefined) | / | -3 | / | 0 | / | -5 | / | /
O=C(Nc1nc(-c2ccco2)c(-c2ccco2)s1)c1cnccn1 | 38* | 23 | 5 | 37* | / | 14 | 0 | 15
CCCCCCCCN1C(=O)[C@@H](CC(=O)NCCCOC)C[C@@]2(C(=O)OC)C1=C[C@H](C(C)C)O[C@@H]2C1CC1 | / | 0 | / | -4 | / | 7 | / | /
C=CCN(Cc1ccc(OC)cc1OC)C(C#Cc1ccccc1)c1ccccc1 (centres undefined) | / | -5 | / | 3 | / | -1 | / | /
Cc1cc(=O)oc2c(CN3CCC(C)CC3)c(O)c(Cl)cc12 | 25* | 28 | -6 | 7 | 11 | 26* | 33* | 35*
O=C(N/N=C/c1cc([N+](=O)[O-])ccc1O)c1ccc(COc2ccc3c(c2)CCC3)o1 | 45* | 8 | 0 | 5 | 29 | 13 | -6 | 17
COc1ccc2c(c1)CN1CN(Cc3ccccc3)S(=O)(=O)CC21 (centres undefined) | / | -3 | / | 2 | / | 0 | / | /
CCCCN(C)C(=O)C1CCN(S(=O)(=O)c2ccc3[nH]c(=O)oc3c2)CC1 | / | 6 | / | 6 | / | 3 | / | /
Cc1ccccc1OCc1nc(-c2ccc(NC(=O)c3cccs3)cc2)no1 | 28* | -18 | 0 | -4 | -34 | -6 | -8 | -7
CCOC(=O)Cn1cc(CN2C(C(=O)OC)CN(Cc3ccc(Cl)cc3)CCS2(=O)=O)nn1 (centres undefined) | / | 0 | / | -4 | / | 5 | / | /
O=C(NNS(=O)(=O)c1ccccc1[N+](=O)[O-])c1cc2ccccc2cc1O | 20* | 25 | -17 | 5 | 19 | 5 | -8 | 10
NC(=O)[C@@H]1CC2(CC(c3cccc(NC(=O)CC(c4ccccc4)c4ccccc4)c3)=NO2)CN1C(=O)c1ccc(Cl)cc1 (some centres undefined) | 35* | -76 | 4 | -1 | -109 | -69 | 8 | 20*
Cc1cc2cc(CNC(=O)c3ccc(S(=O)(=O)N4CCCCC4)cc3)ccc2[nH]1 | 20* | 24 | -12 | 4 | -12 | -1 | -2 | -2
O=C(CCN1C(=O)/C(=C\c2ccccc2)SC1=S)NNC(=O)c1cccnc1 | 2 | -10 | -8 | -4 | 6 | -2 | / | /
C=CCOc1ccc(C2NC(=S)NC3=C2CCc2ccccc23)cc1 (centres undefined) | 2 | 2 | -4 | 5 | -23 | -1 | / | /
Oc1ccccc1/C=N/n1c(-c2ccccc2)n[nH]c1=S | 0 | 2 | 0 | 5 | 12 | 2 | / | /
O=[N+]([O-])C1=CC=C2C(=NC3(CCCCC3)N2O)C1=NC1CCCCC1 | 56* | 8 | 0 | 6 | 10 | 1 | 1 | -3
CCC(CO)Oc1cc(NCc2ccccc2)c2ncn(C(C)C)c2c1 (centres undefined) | 0 | 7 | 0 | 1 | 21 | 0 | / | /
COc1ccc(S(=O)(=O)Nc2ccc(N3CCOCC3)cc2)cc1Br | 6 | -1 | -14 | 1 | -6 | 3 | / | /
OCc1nc2ccccc2n1CCc1ccccc1 | 23* | -1 | -3 | 2 | 0 | -7 | -6 | -3
CCN(c1ccccc1)S(=O)(=O)c1cc(NC(=O)CSc2n[nH]c(=O)[nH]c2=O)ccc1Cl | 66* | -85 | -11 | 1 | -54 | -49 | 23* | 56*
SMILES | TCR CD3 inh | ABHD4 inh | ATG4B inh | PRMT1 FP inh | HTRA1 inh | SIAE inh | BSA TAMRA ctr | TCR-CD3 conf
CCNc1ccc(C(=O)O)cc1N | 23* | 21 | -8 | 2 | 29 | 7 | 22 | 14
O=S(=O)(N[C@@H]1CCCC[C@H]1N1CCOCC1)c1ccc(Cl)cc1 | / | 3 | / | 1 | / | -1 | / | /
Cc1ccc(N2C(N)=C(C#N)C(c3cccs3)C3=C2CC(C)(C)CC3=O)cc1 (centres undefined) | -14 | -7 | 4 | 3 | -13 | -2 | / | /
O=C1CC(c2ccccc2)=NN1c1nc(-c2ccccc2)cs1 | 5 | 23 | 19 | 9 | -6 | -2 | / | /
C[C@@H]1Cn2cnc(C(=O)N3CCN(C(=O)OC(C)(C)C)CC3)c2C(=O)N1 | 20* | 1 | / | 0 | / | 3 | 3 | 2
COC(=O)Nc1ccc(S(=O)(=O)NNC(=O)c2c(O)c3ccccc3n(C)c2=O)cc1 | 56* | 3 | -7 | -2 | 2 | -32 | -3 | 25*
C=CCc1cccc2cc(C(=O)NNC(=O)CC#N)c(=O)oc12 | 29* | -3 | 6 | -1 | 4 | 3 | 1 | 15
Cc1cc(/C=C2\SC(=O)N(C)C2=O)c(C)n1-c1ccc(O)cc1 | 2 | 15 | -2 | 2 | -2 | -2 | / | /
COc1ccc(CCN2CCC(Nc3nc4ccccc4n3Cc3ccc(F)cc3)CC2)cc1 | 5 | 8 | -8 | -4 | 5 | 1 | / | /
CCOC(=O)[C@]12CCCCC/C=C\1N(Cc1ccc(OC)cc1)C(=O)[C@H]2CC(=O)NCCc1ccccc1OC | / | -2 | / | 2 | / | 11 | / | /
COc1ccccc1OCC(=O)N/N=C/c1c(O)ccc2ccccc12 | 20* | 21 | / | 6 | 4 | 5 | -9 | 18
O=C(CCl)NNC(=O)c1c(O)c2ccccc2[nH]c1=O | 66* | -4 | -1 | 6 | 21 | 0 | -7 | 50*
NS(=O)(=O)c1ccc(NC(=O)/C=C/c2cn(-c3ccccc3)nc2-c2cccc(Cl)c2)cc1 | 24* | -46 | 6 | -6 | -98 | -230 | 17 | 27*
Cc1cccc(C(=O)OCC(=O)NC2CCCCCCC2)c1 | -8 | -10 | -37 | -6 | -10 | -10 | / | /
N#Cc1c(SCC(=O)Nc2nncs2)sc2c(O)cc(=O)[nH]c12 | 27* | 3 | 19 | 46* | -9 | -19 | -13 | 9
CC#CC(=O)N[C@H]1CC[C@@]23CCCN2C(=O)CCC[C@H]3[C@H]1C | / | 3 | / | -2 | / | 0 | / | /
C#CCCN([C@H](C(=O)OC)C(C)CC)S(=O)(=O)c1ccccc1Br (some centres undefined) | / | -11 | / | -1 | / | -4 | / | /
O=C(CCCCCN1C(=O)C2C3C=CC(C3)C2C1=O)Nc1cc(F)cc(F)c1 (centres undefined) | / | 4 | / | 6 | / | -4 | / | /
